Assay results of several laboratories.
Protocols differ between the studies behind these lines.
Target: Transient receptor potential cation channel subfamily M member 6 (TRPM6, Homo sapiens, UniProt Q9BX84)

| SMILES | read-out | technique | concentration | remaining binding |
| --- | --- | --- | --- | --- |
| COc1cnc(Nc2cccc(S(N)(=O)=O)c2)nc1N1CCN(c2ccccc2)CC1 | binding | competition with immobilised ligand | 1 µM | 90% |
| O=C(NCC1CCOCC1)c1n[nH]cc1NC(=O)c1c(F)cccc1F | binding | competition with immobilised ligand | 1 µM | 85% |
| COc1ncc2cc3ccccc3nc2c1C#N | cell-free assay | competition with immobilised ligand | 5 µM | 92% |
| CN(CCCC(F)(F)F)c1nccc(-c2cnn3ncccc23)n1 | binding | – | 1 µM | 100% |
| CS(=O)(=O)N1CCCC(NC(=O)[C@H](CCC2CCCCC2)NC(=O)c2ccc(CNC(=O)c3cnc4ccccn34)cc2)C1 (stereo partly drawn) | cell-free assay | competition with immobilised ligand | 0.1 µM | 100% |
| N[C@@H]1CCN(c2nccc(-c3cnn4ncccc34)n2)C1 | binding | – | 1 µM | 100% |
| Cc1cnc(Nc2ccc(C(=O)N3CCC(N4CCCC4)CC3)cc2)nc1-c1cc2ccccc2s1 | binding | competition with immobilised ligand | 1 µM | 100% |
| Cc1c[nH]c2nccc(Oc3c(F)cc(Nc4cc(Cl)nc(N)n4)cc3F)c12 | cell-free assay | competition with immobilised ligand | 0.1 µM | 83% |
| CC1CCCN1c1nccc(-c2cnn3ncccc23)n1 (stereo not drawn) | binding | – | 1 µM | 100% |
| FC(F)(F)Oc1cccc(-c2cnc3ccc(-c4ccncc4)nn23)c1 | binding | competition with immobilised ligand | 5 µM | 84% |
| CN(C)c1ncc(F)c(-c2cnn3ncccc23)n1 | binding | – | 1 µM | 100% |
| CCCCN(CCCC)C(=O)CN1C[C@H](c2cc(OC)c3c(c2)OCO3)[C@@H](C(=O)O)[C@@H]1CC(C)(C)CCC | cell-free assay | competition with immobilised ligand | 1 µM | 91.6% |
| CCN1CCN(Cc2ccc(C(=O)Nc3ccc(C)c(Oc4ccc5c(c4)CC(=O)N5)c3)cc2C(F)(F)F)CC1 | binding | competition with immobilised ligand | 1 µM | 100% |
| c1cncc(-c2cccc(Nc3nccc(NC4CCCCC4)n3)c2)c1 | binding | competition with immobilised ligand | 10 µM | 97% |
| CN([C@@H]1CCc2c(CC(=O)O)c3cc(S(C)(=O)=O)ccc3n2C1)S(=O)(=O)c1ccc(F)cc1 | cell-free assay | competition with immobilised ligand | 1 µM | 74% |
| O=C(NCCCN1CCOCC1)c1ccc(Nc2nccc(-c3cc4ccccc4s3)n2)cc1 | binding | competition with immobilised ligand | 1 µM | 100% |
| N#CC1(c2ccccn2)CCN(Cc2cc(C(=O)N3CCCC3)c(=O)n3ccccc23)CC1 | cell-free assay | competition with immobilised ligand | 1 µM | 80% |
| F[C@@H]1CCN(c2nccc(-c3cnn4ncccc34)n2)C1 | binding | – | 1 µM | 100% |
| CNCc1ccccc1-c1csc([C@@H](C)Nc2nc(C)nc3cc(OC)c(OC)cc23)c1 | cell-free assay | competition with immobilised ligand | 1 µM | 91% |
| O=C(c1ccc(Nc2ncc(Cl)c(-c3ccc(Cl)s3)n2)cc1)N1CCC(N2CCCC2)CC1 | binding | competition with immobilised ligand | 1 µM | 100% |
| C[C@H]1CCN(c2nccc(-c3cnn4ncccc34)n2)C1 | binding | – | 1 µM | 94% |
